Key:
Salmonella typhi = test: Antibacterial activity against Salmonella typhi CECT 409 assessed as inhibition of microbial growth incubated for 18 hrs by 2-fold microtiter broth dilution method; assay type: functional, organism-based, Salmonella enterica subsp. enterica serovar Typhi; details: Salmonella enterica, CECT 409, 18 h
In short: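 Compounds in DMSO, ten 2-fold serial dilutions (125 down to 0.24 µg/mL), mixed 1:1 with bacteria in Nutrient Broth at OD620 = 0.001. Incubated overnight (18 h) at 28 or 37 °C depending on strain. Growth read turbidimetrically at OD620; MIC is the lowest concentration completely inhibiting growth, per CLSI. Triplicate runs; tetracycline reference.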

Bacillus cereus = test: Antibacterial activity against Bacillus cereus CECT 148 assessed as inhibition of microbial growth incubated for 18 hrs by 2-fold microtiter broth dilution method; assay type: functional, organism-based; details: CECT 148, 18 h
In short: (§1)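 Compounds in DMSO, ten 2-fold serial dilutions (125 down to 0.24 µg/mL tested). Bacteria at OD620 = 0.001 in Nutrient Broth mixed 1:1 with dilutions. Incubated overnight (18 h) at 28°C or 37°C according to strain. Growth read turbidimetrically at OD620. MIC is the lowest concentration giving complete growth inhibition. Triplicate runs. Tetracycline as reference.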

Escherichia coli [1] = test: Antibacterial activity against Escherichia coli CECT 100 assessed as inhibition of microbial growth incubated for 18 hrs by 2-fold microtiter broth dilution method; assay type: functional, organism-based; details: CECT 100, 18 h; in short: as §1
Enterococcus faecalis = test: Antibacterial activity against Enterococcus faecalis CECT 481 assessed as inhibition of microbial growth incubated for 18 hrs by 2-fold microtiter broth dilution method; assay type: functional, organism-based; details: CECT 481, 18 h; in short: as §1
[2] = Selectivity index, ratio of cytotoxicity against human neutrophils by MTT assay to antibacterial IC50 against Staphylococcus aureus CECT 86; assay type: toxicity; details: read-out: Selectivity Index
[3] = test system: Pectobacterium carotovorum; test: Antibacterial activity against Erwinia carotovora CECT 225 assessed as inhibition of microbial growth incubated for 18 hrs by 2-fold microtiter broth dilution method; assay type: functional, organism-based; details: CECT 225, 18 h; in short: as §1
Escherichia coli [4] = test: Antibacterial activity against Escherichia coli CECT 405 assessed as inhibition of microbial growth incubated for 18 hrs by 2-fold microtiter broth dilution method; assay type: functional, organism-based; details: CECT 405, 18 h; in short: as §1
[5] = Selectivity index, ratio of cytotoxicity against human neutrophils by annexin V-FITC and propidium iodide staining based cytofluorometry to antibacterial IC50 against Staphylococcus aureus CECT 86; assay type: toxicity; details: read-out: Selectivity Index
Staphylococcus aureus = test: Antibacterial activity against Staphylococcus aureus CECT 86 assessed as inhibition of microbial growth incubated for 18 hrs by 2-fold microtiter broth dilution method; assay type: functional, organism-based; details: CECT 86, 18 h; in short: as §1
[6] = Selectivity index, ratio of cytotoxicity against human neutrophils by annexin V-FITC and propidium iodide staining based cytofluorometry to antibacterial IC50 against Salmonella typhi CECT 409; assay type: toxicity; details: read-out: Selectivity Index
[7] = Cytotoxicity against human neutrophils assessed as reduction in cell viability at 30 uM incubated for 24 hrs by MTT assay; assay type: cell-based; details: neutrophil
In short: (§2)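 Neutrophils from buffy coats of healthy donors were isolated by Ficoll-Hypaque gradient and seeded at 2 x 10⁵ cells/mL in supplemented RPMI. Exposed to 30 or 100 µM for 24 h at 37 °C, then MTT (2 mg/mL in PBS) added for 3 h. Formazan dissolved in DMSO and read at 560 and 630 nm. Mean ± SEM of n=6-9 independent experiments, compared against vehicle.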

[8] = Cytotoxicity against human neutrophils assessed as reduction in cell viability at 100 uM incubated for 24 hrs by MTT assay; assay type: cell-based; details: neutrophil; in short: as §2
[9] = Selectivity index, ratio of cytotoxicity against human neutrophils by MTT assay to antibacterial IC50 against Enterococcus faecalis CECT 481; assay type: toxicity; details: read-out: Selectivity Index
[10] = Toxicity in human neutrophils assessed as induction of apoptosis at 30 and 100 uM incubated for 24 hrs by annexin V-FITC and propidium iodide staining based cytofluorometry; assay type: cell-based; details: neutrophil
In short: (§3)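 Freshly isolated donor neutrophils (2 x 10⁶ cells/mL stock, diluted into supplemented RPMI) cultured 24 h with 30 or 100 µM. Stained with annexin V-FITC/propidium iodide; 1 x 10⁴ cells analysed by flow cytometry. Gating: annexin V+/PI− apoptotic, V+/PI+ late apoptotic/necrotic, V−/PI− viable. Mean ± SEM, n=3, compared against vehicle.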

[11] = Selectivity index, ratio of cytotoxicity against human neutrophils by MTT assay to antibacterial IC50 against Escherichia coli CECT 405; assay type: toxicity; details: read-out: Selectivity Index
[12] = Toxicity in human neutrophils assessed as cell survival at 30 uM incubated for 24 hrs by annexin V-FITC and propidium iodide staining based cytofluorometry; details: neutrophil; in short: as §3
[13] = Selectivity index, ratio of cytotoxicity against human neutrophils by annexin V-FITC and propidium iodide staining based cytofluorometry to antibacterial IC50 against Escherichia coli CECT 405; assay type: toxicity; details: read-out: Selectivity Index
Bacillus subtilis = test: Antibacterial activity against Bacillus subtilis CECT 35 assessed as inhibition of microbial growth incubated for 18 hrs by 2-fold microtiter broth dilution method; assay type: functional, organism-based; details: CECT 35, 18 h; in short: as §1
[14] = Selectivity index, ratio of cytotoxicity against human neutrophils by MTT assay to antibacterial IC50 against Salmonella typhi CECT 409; assay type: toxicity; details: read-out: Selectivity Index
[15] = Selectivity index, ratio of cytotoxicity against human neutrophils by annexin V-FITC and propidium iodide staining based cytofluorometry to antibacterial IC50 against Enterococcus faecalis CECT 481; assay type: toxicity; details: read-out: Selectivity Index
[16] = Toxicity in human neutrophils assessed as induction of necrosis at 100 uM incubated for 24 hrs by annexin V-FITC and propidium iodide staining based cytofluorometry; assay type: cell-based; details: neutrophil; in short: as §3

Compound	IC50 (Salmonella typhi)	MIC (Salmonella typhi)	IC50 (Bacillus cereus)	MIC (Bacillus cereus)	IC50 (Escherichia coli [1])	MIC (Escherichia coli [1])	IC50 (Enterococcus faecalis)	MIC (Enterococcus faecalis)	selectivity ratio [2]	MIC [3]	IC50 (Escherichia coli [4])	MIC (Escherichia coli [4])	selectivity ratio [5]	IC50 (Staphylococcus aureus)	MIC (Staphylococcus aureus)	selectivity ratio [6]	Activity [7]	Activity [8]	selectivity ratio [9]	Activity [10]	other results
O=C1O/C(=C\c2ccc(O)c(Br)c2)C(c2cc(Br)c(O)c(Br)c2)=C1C(=O)c1ccc(O)c(Br)c1	2.72 µM	1.95 µg/mL	2.72 µM	1.95 µg/mL	> 175 µM	> 125 µg/mL	2.72 µM	1.95 µg/mL	5	125 µg/mL	2.72 µM	1.95 µg/mL	5	2.72 µM	1.95 µg/mL	5	Non-toxic	Toxic	5	Non-toxic	selectivity ratio [11]: 5; Activity [12]: Non-toxic; selectivity ratio [13]: 5; MIC (Bacillus subtilis): 125 µg/mL; selectivity ratio [14]: 5; selectivity ratio [15]: 5; Activity [16]: 36%
O=C1O/C(=C\c2ccc(O)c(Br)c2)C(c2ccc(O)c(Br)c2)=C1C(=O)c1ccco1	3.66 µM	1.95 µg/mL	3.66 µM	1.95 µg/mL	29.4 µM	15.6 µg/mL	3.66 µM	1.95 µg/mL	5	125 µg/mL	3.66 µM	1.95 µg/mL	5	3.66 µM	1.95 µg/mL	5	Non-toxic	Toxic	5	Non-toxic	selectivity ratio [11]: 5; Activity [12]: Non-toxic; selectivity ratio [13]: 5; MIC (Bacillus subtilis): 125 µg/mL; selectivity ratio [14]: 5; selectivity ratio [15]: 5; Activity [16]: 95%
O=C1O/C(=C\c2ccc(O)c(Br)c2)C(c2cc(Br)c(O)c(Br)c2)=C1C(=O)c1ccco1	3.19 µM	1.95 µg/mL	6.38 µM	3.9 µg/mL	25.6 µM	15.6 µg/mL	3.19 µM	1.95 µg/mL	5	125 µg/mL	6.38 µM	3.9 µg/mL	5	3.19 µM	1.95 µg/mL	5	Non-toxic	Toxic	5	Non-toxic	selectivity ratio [11]: 5; Activity [12]: Non-toxic; selectivity ratio [13]: 5; MIC (Bacillus subtilis): 125 µg/mL; selectivity ratio [14]: 5; selectivity ratio [15]: 5; Activity [16]: 57%
O=C1O/C(=C\c2ccc(O)c(Br)c2)C(c2ccc(O)c(Br)c2)=C1C(=O)c1ccc(O)c(Br)c1	3.06 µM	1.95 µg/mL	3.06 µM	1.95 µg/mL	> 196 µM	> 125 µg/mL	3.06 µM	1.95 µg/mL	5	125 µg/mL	3.06 µM	1.95 µg/mL	5	3.06 µM	1.95 µg/mL	5	Non-toxic	Toxic	5	Non-toxic	selectivity ratio [11]: 5; Activity [12]: Non-toxic; selectivity ratio [13]: 5; MIC (Bacillus subtilis): 125 µg/mL; selectivity ratio [14]: 5; selectivity ratio [15]: 5; Activity [16]: 98%

Reference: ChEMBL document CHEMBL3585302, “Synthesis and antibacterial activities of cadiolides A, B and C and analogues” (Bioorg Med Chem, 2015)
